Test [1] addresses Serine/threonine-protein kinase N2 (Homo sapiens) (UniProt Q16513). Briefly: Inhibition of human recombinant PKN2 at 15 nM in presence of ATP by radiometric assay relative to control.
The target in test [2] is Cyclin-dependent kinase-like 3 (Homo sapiens) (UniProt Q8IVW4). Briefly: Inhibition of human recombinant CDKL3 at 15 nM related to control ULK1.
Test [3] deals with Ephrin type-A receptor 2 (Homo sapiens) (UniProt P29317). As to the kind of experiment: Inhibition of human recombinant EphA2 at 15 nM in presence of ATP by radiometric assay relative to control.
Test [4] has as its target Insulin-like growth factor 1 receptor (Homo sapiens) (UniProt P08069). As to the kind of experiment: Inhibition of human recombinant IGF1R at 15 nM related to control ULK1.
For test [5], the target named is Casein kinase I isoform gamma-1 (Homo sapiens) (UniProt Q9HCP0). As to the kind of experiment: Inhibition of human recombinant CK1g1 at 15 nM in presence of ATP by radiometric assay relative to control.
In test [6] the target is Wee1-like protein kinase (Homo sapiens) (UniProt P30291). As to the kind of experiment: Inhibition of human recombinant Wee1 at 15 nM in presence of ATP by radiometric assay relative to control.
Test [7] concerns the target T1, Protein kinase C epsilon type (Homo sapiens) (UniProt Q02156).
T1 sequence (whole entry): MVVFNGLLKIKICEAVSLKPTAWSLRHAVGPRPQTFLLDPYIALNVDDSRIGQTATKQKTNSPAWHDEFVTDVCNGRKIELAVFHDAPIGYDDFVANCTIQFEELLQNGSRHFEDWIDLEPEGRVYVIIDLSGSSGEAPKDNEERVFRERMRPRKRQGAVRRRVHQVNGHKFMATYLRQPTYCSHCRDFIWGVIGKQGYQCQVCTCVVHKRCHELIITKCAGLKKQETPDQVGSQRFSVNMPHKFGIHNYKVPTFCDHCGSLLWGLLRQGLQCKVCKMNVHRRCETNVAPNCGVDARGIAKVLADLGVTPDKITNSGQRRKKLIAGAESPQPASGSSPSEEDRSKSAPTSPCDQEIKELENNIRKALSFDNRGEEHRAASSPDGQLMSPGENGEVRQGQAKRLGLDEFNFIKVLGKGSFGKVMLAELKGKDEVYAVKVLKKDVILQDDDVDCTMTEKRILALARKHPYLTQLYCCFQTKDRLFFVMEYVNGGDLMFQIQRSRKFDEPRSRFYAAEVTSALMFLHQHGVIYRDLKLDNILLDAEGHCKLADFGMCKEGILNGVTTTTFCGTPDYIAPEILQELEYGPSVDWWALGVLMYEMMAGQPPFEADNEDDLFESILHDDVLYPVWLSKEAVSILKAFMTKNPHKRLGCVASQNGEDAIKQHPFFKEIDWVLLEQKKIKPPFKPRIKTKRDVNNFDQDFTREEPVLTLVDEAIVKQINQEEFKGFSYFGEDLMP
As to the kind of experiment: Inhibition of human recombinant PKCe at 15 nM related to control ULK1.

The target of test [8] is T2, Serine/threonine-protein kinase 3 (Homo sapiens) (UniProt Q13188).
T2 sequence (whole entry): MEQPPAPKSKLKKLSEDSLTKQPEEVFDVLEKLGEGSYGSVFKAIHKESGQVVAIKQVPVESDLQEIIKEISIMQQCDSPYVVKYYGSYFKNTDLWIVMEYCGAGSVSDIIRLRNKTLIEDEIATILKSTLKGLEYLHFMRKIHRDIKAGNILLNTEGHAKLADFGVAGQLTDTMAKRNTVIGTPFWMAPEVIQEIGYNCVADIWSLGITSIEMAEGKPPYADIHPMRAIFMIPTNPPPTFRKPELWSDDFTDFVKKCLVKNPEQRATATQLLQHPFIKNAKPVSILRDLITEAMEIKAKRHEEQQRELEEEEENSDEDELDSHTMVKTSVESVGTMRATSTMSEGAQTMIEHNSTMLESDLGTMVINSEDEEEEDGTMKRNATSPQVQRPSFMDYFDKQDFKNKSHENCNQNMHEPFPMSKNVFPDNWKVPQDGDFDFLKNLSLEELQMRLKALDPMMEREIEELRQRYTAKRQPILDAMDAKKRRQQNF
As to the kind of experiment: Inhibition of human recombinant MST2 at 15 nM related to control ULK1.

The target in test [9] is Epidermal growth factor receptor (Homo sapiens) (UniProt P00533). As to the kind of experiment: Inhibition of human recombinant EGFR at 15 nM related to control ULK1.
In test [10] the target is Wee1-like protein kinase 2 (Homo sapiens) (UniProt P0C1S8). Briefly: Inhibition of human recombinant Wee1B at 40 nM related to control ULK1.
Test [11] deals with Activated CDC42 kinase 1 (Homo sapiens) (UniProt Q07912). As to the kind of experiment: Inhibition of human recombinant ACK at 40 nM in presence of ATP by radiometric assay relative to control. The essentials:
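Panel of 327 recombinant human kinases in radiometric activity assays, each screened in duplicate at a single inhibitor concentration; percent activity remaining relative to vehicle control, percent inhibition taken as 100 minus activity remaining.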

Test [12] deals with Glycogen synthase kinase-3 beta (Homo sapiens) (UniProt P49841). As to the kind of experiment: Inhibition of human recombinant GSK3B at 40 nM related to control ULK1.
Test [13] concerns the target Myosin light chain kinase 2, skeletal/cardiac muscle (Homo sapiens) (UniProt Q9H1R3). Briefly: Inhibition of human recombinant skMLCK at 500 nM related to control ULK1.
Test [14] deals with Activin receptor type-2A (Homo sapiens) (UniProt P27037). Briefly: Inhibition of human recombinant ACTR2 at 500 nM in presence of ATP by radiometric assay relative to control.
For test [15], the target named is Casein kinase I isoform gamma-3 (Homo sapiens) (UniProt Q9Y6M4). Briefly: Inhibition of human recombinant CK1g3 at 500 nM in presence of ATP by radiometric assay relative to control.
For test [16], the target named is Ribosomal protein S6 kinase alpha-1 (Homo sapiens) (UniProt Q15418). Briefly: Inhibition of human recombinant RSK1 at 500 nM in presence of ATP by radiometric assay relative to control.

What is called inhibition is the percentage by which the read-out fell short of the control.

Turning to `CC(C)[C@H](NC(=O)c1cc(-c2cnn3cc(-c4ccc(OCCN5CCCCC5)cc4)cnc23)cs1)C(F)(F)F`, the inhibition in [1] came to 0%; in test [3], 0%; in test [5], 0%; in [6], 15%. In addition, the fold change (FC) turned out to be 0.39 in test [2]; 0 in test [4]; 0 in test [7]; 0.03 in test [8]; 0.03 in test [9].
Consider `O=C(N[C@@H](C1CC1)C(F)(F)F)c1cc(-c2cnn3cc(-c4ccc(F)cc4)cnc23)cs1`, for which the fold change (FC) in test [10] and in test [12] was 0 in each case. The inhibition in [11] was 17%.
Consider `CNC(=O)c1ccccc1Oc1nc(Nc2cc(OC)c(OC)c(OC)c2)ncc1Br`, for which the fold change (FC) in [13] is 0. The inhibition turned out to be 3% in test [14], 0% in test [15] and 19% in test [16].

The record behind these values is ChEMBL document CHEMBL5653631, “A Potent and Selective ULK1 Inhibitor Suppresses Autophagy and Sensitizes Cancer Cells to Nutrient Stress” (iScience, 2018).
